# Columns and labels:
# Format in all cases: cell-based
# [1] = target: Sodium-dependent dopamine transporter (Homo sapiens, UniProt Q01959); assay: In vitro displacement of [3H]GBR-12935 from human dopamine transporter expressed in HEK293 cells
# In short: (§1)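 Competitive binding using cloned human transporters expressed in HEK-293 cells. NET was labelled with [³H]nisoxetine and DAT with [³H]GBR12935, following a previously published procedure.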
# [2] = target: Sodium-dependent noradrenaline transporter (Homo sapiens, UniProt P23975); assay: In vitro displacement of [3H]nisoxetine from human norepinephrine transporter expressed in HEK293 cells; in short: as §1
# [3] = target: Sodium-dependent serotonin transporter (Homo sapiens, UniProt P31645); assay: In vitro displacement of [3H]paroxetine from human serotonin transporter expressed in HEK293 cells
# Sequence of Sodium-dependent serotonin transporter (P31645 whole entry): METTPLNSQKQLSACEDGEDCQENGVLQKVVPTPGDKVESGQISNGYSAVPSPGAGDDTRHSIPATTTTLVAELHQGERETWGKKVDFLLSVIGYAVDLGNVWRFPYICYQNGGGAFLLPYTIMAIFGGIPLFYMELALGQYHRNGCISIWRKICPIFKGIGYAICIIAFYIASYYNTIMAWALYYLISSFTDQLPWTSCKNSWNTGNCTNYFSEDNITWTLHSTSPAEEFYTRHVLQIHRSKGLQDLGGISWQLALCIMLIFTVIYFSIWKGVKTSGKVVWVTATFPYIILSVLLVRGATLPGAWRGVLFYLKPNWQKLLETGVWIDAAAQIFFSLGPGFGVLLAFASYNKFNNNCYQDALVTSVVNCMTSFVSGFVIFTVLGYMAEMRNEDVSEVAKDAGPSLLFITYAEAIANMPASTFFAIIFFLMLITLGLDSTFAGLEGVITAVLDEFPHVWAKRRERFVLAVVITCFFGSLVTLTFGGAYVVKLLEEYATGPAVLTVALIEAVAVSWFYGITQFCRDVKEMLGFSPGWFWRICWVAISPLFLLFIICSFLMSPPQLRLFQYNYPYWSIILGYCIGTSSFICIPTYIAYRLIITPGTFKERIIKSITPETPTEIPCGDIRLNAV
# Sequence of Sodium-dependent dopamine transporter (Q01959 whole entry): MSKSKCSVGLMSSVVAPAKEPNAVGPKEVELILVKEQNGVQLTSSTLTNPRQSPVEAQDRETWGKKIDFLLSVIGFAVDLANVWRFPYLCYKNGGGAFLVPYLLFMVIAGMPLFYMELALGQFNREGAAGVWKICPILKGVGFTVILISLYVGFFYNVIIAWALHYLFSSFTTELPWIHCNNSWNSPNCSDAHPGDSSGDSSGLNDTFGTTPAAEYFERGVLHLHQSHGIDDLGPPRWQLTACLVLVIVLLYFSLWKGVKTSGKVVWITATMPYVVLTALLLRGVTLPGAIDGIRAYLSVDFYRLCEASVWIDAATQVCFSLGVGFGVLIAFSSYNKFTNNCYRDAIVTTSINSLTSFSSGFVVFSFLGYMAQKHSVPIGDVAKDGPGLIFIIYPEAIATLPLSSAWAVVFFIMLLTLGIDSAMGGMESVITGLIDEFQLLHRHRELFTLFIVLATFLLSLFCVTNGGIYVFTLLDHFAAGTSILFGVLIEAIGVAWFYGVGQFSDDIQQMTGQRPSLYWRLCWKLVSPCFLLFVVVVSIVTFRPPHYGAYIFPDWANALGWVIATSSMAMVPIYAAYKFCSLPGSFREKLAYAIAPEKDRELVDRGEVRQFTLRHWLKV
# Sequence of Sodium-dependent noradrenaline transporter (P23975 whole entry): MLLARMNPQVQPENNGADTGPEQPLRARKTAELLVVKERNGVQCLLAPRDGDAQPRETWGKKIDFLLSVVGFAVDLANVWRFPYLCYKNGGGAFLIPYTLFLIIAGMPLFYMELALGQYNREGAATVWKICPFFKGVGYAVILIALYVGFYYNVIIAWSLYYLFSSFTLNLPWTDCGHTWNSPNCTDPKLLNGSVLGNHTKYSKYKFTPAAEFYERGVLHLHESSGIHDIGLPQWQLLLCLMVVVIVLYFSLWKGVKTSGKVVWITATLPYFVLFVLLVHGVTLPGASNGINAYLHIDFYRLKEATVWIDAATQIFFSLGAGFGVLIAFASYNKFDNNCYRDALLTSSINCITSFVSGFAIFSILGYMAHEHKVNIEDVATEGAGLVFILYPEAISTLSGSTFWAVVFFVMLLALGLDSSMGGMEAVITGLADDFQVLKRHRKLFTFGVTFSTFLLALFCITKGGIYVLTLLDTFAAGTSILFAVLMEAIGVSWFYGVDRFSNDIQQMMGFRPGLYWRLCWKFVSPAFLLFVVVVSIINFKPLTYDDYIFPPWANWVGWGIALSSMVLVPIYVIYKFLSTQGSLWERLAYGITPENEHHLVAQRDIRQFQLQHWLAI
Compound,Ki [1],Ki [2],Ki [3]
CCNCc1ccccc1Sc1ccc(C)cc1N,2.12 µM,7.55 µM,
CN(C)Cc1ccccc1Sc1ccc(I)cc1N,,,0.00107 µM
Cc1ccc(Sc2ccccc2CNCCF)c(N)c1,4.43 µM,3.91 µM,0.0713 µM
C=CCNCc1ccccc1Sc1ccc(C)cc1N,2.91 µM,3.82 µM,

# Source: ChEMBL document CHEMBL1145212, “Fluorinated diaryl sulfides as serotonin transporter ligands: synthesis, structure-activity relationship study, and in vivo evaluation of fluorine-18-labeled compounds as PET imaging agents” (J Med Chem, 2005)
